According to ChEMBL document CHEMBL4368867 (Medchemcomm, 2018):

Assays:
[1] = molecular target: Carbonic anhydrase 9 (Homo sapiens, UniProt Q16790); experiment: Inhibition of human carbonic anhydrase-9 incubated for 15 mins prior to testing by stopped-flow CO2 hydration assay
[2] = molecular target: Carbonic anhydrase 1 (Homo sapiens, UniProt P00915); experiment: Inhibition of human erythrocyte carbonic anhydrase-1 incubated for 15 mins prior to testing by stopped-flow CO2 hydration assay
[3] = molecular target: Carbonic anhydrase 2 (Homo sapiens, UniProt P00918); experiment: Inhibition of recombinant human carbonic anhydrase-2 expressed in Escherichia coli incubated for 15 mins prior to testing by stopped-flow CO2 hydration assay
[4] = species on record: Homo sapiens; experiment: Selectivity ratio of IC50 for human erythrocyte carbonic anhydrase-1 to IC50 for human carbonic anhydrase-9
In short: (§1)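 Ratio of the CA I or CA II IC50 to the CA IX IC50. hCA IX was purified recombinant protein; CA I and CA II were commercial. Enzyme levels were 50 ng µL−1 for CA I, 1 ng µL−1 for CA II and 3 ng µL−1 for CA IX. Inhibitor in DMSO was preincubated with enzyme for 15 min. Activity was read as stopped-flow CO2 hydration or initial 4-nitrophenyl acetate hydrolysis rates. Triplicates per concentration, mean reported.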

[5] = species on record: Homo sapiens; experiment: Selectivity ratio of IC50 for recombinant human carbonic anhydrase-2 expressed in Escherichia coli to IC50 for human carbonic anhydrase-9; in short: as §1

Chain of Carbonic anhydrase 1 (P00915 whole entry): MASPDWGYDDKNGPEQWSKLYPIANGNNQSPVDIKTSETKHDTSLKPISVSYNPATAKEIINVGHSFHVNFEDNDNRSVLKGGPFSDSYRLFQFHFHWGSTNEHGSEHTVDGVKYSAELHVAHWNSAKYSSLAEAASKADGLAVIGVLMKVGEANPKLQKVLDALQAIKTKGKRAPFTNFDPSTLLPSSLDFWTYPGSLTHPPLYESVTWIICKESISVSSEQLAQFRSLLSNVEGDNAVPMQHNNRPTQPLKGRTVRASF

| IC50 [1] [nM] | IC50 [2] [nM] | IC50 [3] [nM] | Ratio IC50 [4] | Ratio IC50 [5] | Structure (SMILES) |
| --- | --- | --- | --- | --- | --- |
| > 104 | 60.5 | 142 | – | – | NS(=O)(=O)c1cccc(NC(=S)NC(=O)c2ccc([N+](=O)[O-])cc2)c1 |
| 4.42 | 1340 | 950 | 304 | 215 | NS(=O)(=O)c1cccc(NC(=S)NC(=O)c2ccc(Cl)cc2Cl)c1 |
| 3.42 | 661 | 22.9 | 193 | 6.68 | NS(=O)(=O)c1ccc(NC(=S)NC(=O)c2ccccc2Cl)cc1 |
| 54.3 | 44.4 | 20.7 | 0.82 | 0.38 | COc1ccccc1C(=O)NC(=S)Nc1cccc(S(N)(=O)=O)c1 |
| 25.7 | 867 | 167 | 33.7 | 6.47 | NS(=O)(=O)c1cccc(NC(=S)NC(=O)c2ccccc2)c1 |
| 0.3 | 267 | 2.09 | 889 | 6.97 | COc1ccccc1C(=O)NC(=S)Nc1ccc(S(N)(=O)=O)cc1 |
| 25.5 | 665 | 908 | 26.1 | 35.6 | COc1ccc(C(=O)NC(=S)Nc2cccc(S(N)(=O)=O)c2)cc1 |
| 19 | 773 | 277 | 40.7 | 14.6 | NS(=O)(=O)c1cccc(NC(=S)NC(=O)c2ccccc2Cl)c1 |
| 4.14 | 423 | 12.9 | 102 | 3.13 | NS(=O)(=O)c1ccc(NC(=S)NC(=O)c2ccc(Cl)cc2)cc1 |
| 0.12 | 632 | 11.8 | 5270 | 98.5 | NS(=O)(=O)c1ccc(NC(=S)NC(=O)c2ccc(Cl)cc2Cl)cc1 |
| 0.47 | 694 | 25.6 | 1480 | 54.4 | COc1ccc(C(=O)NC(=S)Nc2ccc(S(N)(=O)=O)cc2)cc1 |
| 42.2 | 1540 | 240 | 36.5 | 5.67 | NS(=O)(=O)c1cccc(NC(=S)NC(=O)c2ccc(Cl)cc2)c1 |
| 0.48 | 504 | 749 | 1050 | 1560 | NS(=O)(=O)c1ccc(NC(=S)NC(=O)c2ccc([N+](=O)[O-])cc2)cc1 |
